According to ChEMBL document CHEMBL1157108, “Rapid structural identification of cytotoxic bufadienolide sulfates in toad venom from Bufo melanosticus by LC-DAD-MS(n) and LC-SPE-NMR” (J Nat Prod, 2010):

How the values were obtained:
A549 = assay: Growth inhibition of human A549 cells after 72 hrs by MTT assay; format: functional, cell-based; settings: A549, 72 h
Procedure, shortened: (§1)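 Cells seeded at 10 000 to 40 000 cells/mL (cell-type dependent) and allowed 24 h to plate, then grown 72 h with or without compound. Culture in RPMI with 10% heat-inactivated FCS, 4 mM glutamine, gentamicin and penicillin-streptomycin. Living cells reduce MTT to formazan, read at 570 nm against a 630 nm reference. IC50 reported as mean ± SD.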

CT26 = assay: Growth inhibition of mouse CT26 cells after 72 hrs by MTT assay; format: functional, cell-based; settings: CT26, 72 h; procedure, shortened: as §1
B16-F10 = assay: Growth inhibition of mouse B16F10 cells after 72 hrs by MTT assay; format: functional, cell-based; settings: B16-F10, 72 h; procedure, shortened: as §1
MCF7 = assay: Growth inhibition of human MCF7 cells after 72 hrs by MTT assay; format: functional, cell-based; settings: MCF7, 72 h; procedure, shortened: as §1
[1] = Growth inhibition of human Hs683 cells after 72 hrs by MTT assay; format: functional, cell-based; settings: Hs 683, 72 h; procedure, shortened: as §1
[2] = Growth inhibition of human U373 cells after 72 hrs by MTT assay; format: functional, cell-based, U-373MG ATCC; settings: U373 MG; procedure, shortened: as §1

| SMILES | IC50 (A549) [nM] | IC50 (CT26) [nM] | IC50 (B16-F10) [nM] | IC50 (MCF7) [nM] | IC50 [1] [nM] | IC50 [2] [nM] |
| --- | --- | --- | --- | --- | --- | --- |
| C[C@]12CC[C@H](OS(=O)(=O)O)C[C@H]1CC[C@@H]1[C@@H]2CC[C@]2(C)[C@@H](c3ccc(=O)oc3)[C@@H](O)C[C@]12O | 464 | > 10000 | > 10000 | 3290 | 177 | 525 |
| C[C@]12CC[C@H]3[C@@H](CC[C@]4(O)C[C@@H](OS(=O)(=O)O)CC[C@]34C=O)[C@@]1(O)CC[C@@H]2c1ccc(=O)oc1 | 45 | > 10000 | > 10000 | 507 | 98 | 396 |
| C[C@]12CC[C@H]3[C@@H](CC[C@@H]4C[C@@H](OS(=O)(=O)O)CC[C@@]43CO)[C@@]1(O)CC[C@@H]2c1ccc(=O)oc1 | 5 | > 10000 | > 10000 | 150 | 82 | 12 |
| C[C@]12CC[C@H](OS(=O)(=O)O)C[C@@]1(O)CC[C@@H]1[C@@H]2CC[C@]2(C)[C@@H](c3ccc(=O)oc3)CC[C@]12O | 36 | > 10000 | > 10000 | 1580 | 7 | 51 |
| C[C@]12CC[C@H]3[C@@H](CC[C@]4(O)C[C@@H](OS(=O)(=O)O)CC[C@]34CO)[C@@]1(O)CC[C@@H]2c1ccc(=O)oc1 | 80 | > 10000 | > 10000 | 120 | 50 | 323 |
| CC(=O)O[C@H]1C[C@]2(O)[C@@H]3CC[C@@H]4C[C@@H](O)CC[C@]4(C)[C@H]3[C@H](O)C(=O)[C@]2(C)[C@H]1c1ccc(=O)oc1 | 1360 | > 10000 | > 10000 | 2250 | 455 | 878 |
| C[C@@H]1O[C@@H](O[C@H]2CC[C@]3(C=O)[C@H]4CC[C@]5(C)[C@@H](c6ccc(=O)oc6)CC[C@]5(O)[C@@H]4CC[C@]3(O)C2)[C@H](O)[C@H](O)[C@H]1O[C@@H]1O[C@H](CO)[C@@H](O)[C@H](O)[C@H]1O [HELLEBRIN] | 16 | > 10000 | > 10000 | 82 | 7 | 49 |
